# Most compounds without a hit are left out; they make up all but 3.1% or so of the library.
# Apaf1 inhib: inhibitors of human Apaf-1 apoptosome, primary screen, biochemical, DEVD-Rh110 fluorescence, uHTS; 330,000 tested, 0.71% active; inhibition, % at 20 µM; AID 489030, 2010; reconstituted apoptosome caspase-3 activity; Apoptotic protease-activating factor 1 (Homo sapiens), O14727; active = inhibition of at least 40% at 20 µM;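 also: plate controls were DMSO wells for no effect and DEVD-CHO caspase inhibitor wells for full effect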
#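 detection = Rh110 fluorescence intensity | test system = biochemical Apaf-1 apoptosome reconstitution | also added = cytochrome c and DEVD-Rh110 substrate | schedule = 30 min plus 50 min, RT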
# PAFAH1B2 FP inh: PAFAH1B2 enzyme inhibitors, primary screen, biochemical, fluorescence polarization, human | recombinant PAFAH1B2, FP-rhodamine activity probe | Platelet-activating factor acetylhydrolase IB subunit alpha2 (Homo sapiens), P68402 | 340,000 tested, 1.2% active | inhibition, % at 3.39 µM;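 active = inhibition above the mean of all tested compounds plus 3 SD, cut at about 24% in these data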;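 also: 0% = enzyme with DMSO and 100% = wells lacking PAFAH1B2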
# Target sequence (P68402 whole entry, looked up): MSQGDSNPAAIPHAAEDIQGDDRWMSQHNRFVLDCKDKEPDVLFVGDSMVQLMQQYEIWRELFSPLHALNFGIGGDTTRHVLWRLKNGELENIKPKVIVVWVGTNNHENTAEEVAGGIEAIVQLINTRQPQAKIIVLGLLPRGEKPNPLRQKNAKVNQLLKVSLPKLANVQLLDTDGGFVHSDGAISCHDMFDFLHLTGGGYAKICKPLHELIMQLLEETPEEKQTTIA
# pPAFAH FP inh: pPAFAH enzyme inhibitors, primary screen, biochemical, fluorescence polarization, human; Platelet-activating factor acetylhydrolase (Homo sapiens), Q13093; recombinant pPAFAH, FP-rhodamine probe fluorescence polarization; inhibition, % at 3.39 µM; 330,000 tested, 1.5% active; AID 463082, 2010;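 active = inhibition above the mean inhibition across the screen plus 3 SD, cut at about 25% in these data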;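 also: inhibitors block binding of the rhodamine activity-based probe so polarization drops; 0% = enzyme with DMSO and 100% = wells lacking pPAFAH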
# PAFAH1B3 FP inh: PAFAH1B3 enzyme inhibitors, primary screen, biochemical, fluorescence polarization, human; Platelet-activating factor acetylhydrolase IB subunit alpha1 (Homo sapiens), Q15102; recombinant PAFAH1B3, FP-rhodamine probe; inhibition, % at 3.39 µM; 340,000 tested, 0.28% active;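 active = inhibition above the screen-wide average of all tested compounds plus 3 SD, cut at about 25% in these data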;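 also: 0% = enzyme with DMSO only and 100% = wells lacking PAFAH1B3 protein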
# Target sequence (Q15102 whole entry, looked up): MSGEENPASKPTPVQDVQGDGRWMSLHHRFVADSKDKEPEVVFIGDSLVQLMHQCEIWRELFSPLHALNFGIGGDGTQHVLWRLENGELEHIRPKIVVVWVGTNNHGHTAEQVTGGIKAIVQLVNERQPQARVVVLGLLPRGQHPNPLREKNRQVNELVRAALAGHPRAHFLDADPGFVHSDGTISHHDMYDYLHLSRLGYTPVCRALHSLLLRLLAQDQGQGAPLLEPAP
# PAFAH2 FP inh: PAFAH2 enzyme inhibitors, primary screen, biochemical, fluorescence polarization, human. inhibition, % at 3.39 µM. 340,000 tested, 0.99% active. recombinant PAFAH2, FP-rhodamine activity probe. Platelet-activating factor acetylhydrolase 2, cytoplasmic (Homo sapiens), Q99487;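 active = inhibition above the mean over all tested compounds plus 3 SD, cut at about 30% in these data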;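 also: inhibitors block probe labeling of enzyme so polarization drops; 0% = enzyme with DMSO and 100% = wells lacking PAFAH2 protein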
# Numbers without * were called inactive; · = not tested or not shown.
SMILES,Apaf1 inhib,PAFAH1B2 FP inh,pPAFAH FP inh,PAFAH1B3 FP inh,PAFAH2 FP inh
Cc1ccc(Sc2ccc(C=C3C(=O)N(C)C(=O)N(C)C3=O)o2)cc1,-7,57*,8,-6,2
O=c1[nH]c(=S)n(-c2ccccc2F)c(O)c1C=Nc1ccc(N2CCOCC2)cc1,2,8,29*,1,33*
O=C(Cc1ccc(N(CCCl)CCCl)cc1)NC(Cc1ccc(Cl)cc1)C(=O)O (stereo not drawn),-7,60*,5,6,5
CN1[C@@H]2CC[C@H]1CC(OC1c3ccccc3CCc3ccccc31)C2 (stereo partly drawn),23,3,-5,-8,9
CC(C)(C)c1ccc(S(=O)(=O)N2CC3CC(C2)c2cccc(=O)n2C3)cc1 (stereo not drawn),-1,26*,4,11,8
O=c1[nH]c(=S)n(Cc2ccc(F)cc2)c(O)c1/C=N/N1CCCCCC1,4,33*,0,0,-3
COc1cc2c3cc1Oc1c(OC)c(OC)cc4c1[C@H](Cc1ccc(cc1)Oc1cc(ccc1O)C[C@H]3N(C)CC2)N(C)CC4,8,4,2,10,0
O=c1c2ccccc2nc(/C=C/c2ccc(O)c(O)c2)n1-c1ccccc1,13,-1,30*,8,1
CCCN1CCc2cc(O)cc3c2[C@H]1Cc1ccc(O)c(O)c1-3,45*,4,23,12,-7
CNC(=O)Oc1ccc(C(=O)N2c3ccccc3NC(=O)C2C)cc1 (stereo not drawn),1,48*,7,11,-2
COc1ccc(N2C(=O)NC(=O)/C(=C\c3ccccc3[N+](=O)[O-])C2=O)cc1,-6,4,-4,1,5
COc1ccc2c(C)c(CC(=O)N3C[C@H]4C[C@@H](C3)c3cccc(=O)n3C4)c(=O)oc2c1C,8,-2,7,4,2
CC(=O)NC(Cc1ccc(N(CCCl)CCCl)cc1)C(=O)O (stereo not drawn),0,7,-2,5,4
CCCCn1c(C)c(C(=O)OCC)c2c(CN3CCCC3)c(O)ccc21,10,-5,27*,-7,5
CN1C(=O)NC(=O)/C(=C/c2ccc([N+](=O)[O-])s2)C1=O,15,22,25*,23,29
O=c1c2ccccc2nc(/C=C/c2ccccc2)n1-c1ccc(O)cc1,17,1,0,-3,-1
CCCCn1c(NC(=O)c2ccc(Br)o2)c(C(=O)OCC)c2nc3ccccc3nc21,79*,38*,11,77*,41*
O=c1[nH]c(=S)n(Cc2ccc(F)cc2)c(O)c1C=NCc1ccc2c(c1)OCO2,12,0,9,4,-9
CC(C)(O)[C@@H]1[C@H]2OC(=O)[C@@H]1[C@]1(O)C[C@H]3O[C@]34C(=O)O[C@H]2[C@]14C (tested in a mixture with another compound),-4,·,3,·,·
Nc1ccc(CCN2CCN(c3cccc(C(F)(F)F)c3)CC2)cc1,0,0,-1,4,-4
O=C(O)CCn1cc(C=C2C(=O)NC(=O)NC2=O)c(-c2ccc(Br)cc2)n1,-9,33*,11,6,-4
C/C=C(\C)C(=O)OC1C(C)=C2C(C1OC(=O)CCCCC)C(C)(OC(C)=O)CC(OC(=O)CCC)C1(O)C2OC(=O)C1(C)O (stereo not drawn),18,·,38*,·,·
CCC(C)NC(=O)c1c(N)n(Cc2ccc3c(c2)OCO3)c2nc3ccccc3nc12 (stereo not drawn),96*,6,9,21,5
O=C(N/N=C/c1c(O)n(C2CCCCC2)c(=S)[nH]c1=O)c1ccccc1O,12,13,32*,3,13
O=C(N/N=C/c1c(O)n(Cc2ccco2)c(=O)[nH]c1=O)c1ccccc1O,-9,15,30*,9,35*
SMILES,Apaf1 inhib,PAFAH1B2 FP inh,pPAFAH FP inh,PAFAH1B3 FP inh,PAFAH2 FP inh
NS(=O)(=O)c1ccc(-c2ccc(C=C3C(=O)NC(=O)NC3=O)o2)cc1,-2,-1,0,9,3
Cc1cccc(NP2(=O)NCCCN2)c1,·,-1,·,3,5
O=S(=O)(NC1CCCCCCC1)OCC(Cl)(Cl)Cl,8,48*,29*,-5,7
CCn1c(O)c(/C=N/NC(=O)c2ccncc2)c(=O)[nH]c1=S,7,-25,1,-38,-35
O=C(Cc1ccccc1)NC(Cc1ccc(Cl)cc1)C(=O)O (stereo not drawn),-20,38*,0,5,-4
NCC(O)c1cc(O)c(O)cc1F (stereo not drawn),30,1,27*,2,4
CN(C(=O)Oc1cccc2ccccc12)C1C=CCC1 (stereo not drawn),·,-2,·,5,-4
c1cc(OCCN2CC2)ccn1,·,-2,·,3,-11
C=CCn1c(O)c(C(CC)=Nc2ccc(N(C)C)cc2)c(=O)[nH]c1=O,6,·,34*,·,·
O=[N+]([O-])c1ccc(C(c2ccc([N+](=O)[O-])cc2)c2ccc([N+](=O)[O-])cc2)cc1,·,3,·,3,0
Cc1cc(C)cc(-n2c(O)c(C=Nc3ccc(N4CCOCC4)cc3)c(=O)[nH]c2=S)c1,10,1,6,-4,5
O=C(c1ccc(N2CCCCCC2)c([N+](=O)[O-])c1)N1CCC2(CC1)OCCO2,0,4,33*,9,11
CCNc1cc(N2CCNCC2)ccc1[N+](=O)[O-],7,·,-1,·,·
COC(=O)C1=C(c2cccc(C#N)c2)C[C@@H]2CC[C@H]1N2C(=O)NCc1cccc2ccccc12,14,2,-3,4,2
CCN(CC)C(=O)c1ccc(NC(=O)c2cccc(S(=O)(=O)N3CCN(Cc4ccccc4)CC3)c2)cc1,21,-4,1,4,1
CCC(C)c1ccc(N2C(=O)NC(=O)/C(=C/c3cccn3CCOc3ccc(C)cc3)C2=O)cc1 (stereo not drawn),23,17,28*,5,25
Cn1cccc1/C=C1/C(=O)NC(=O)N(Cc2ccc(F)cc2)C1=O,-10,29*,13,22,12
COc1ccc2c(c1)NP(=S)(Oc1ccccc1)N2 (stereo not drawn),50*,11,7,4,4
Nc1c(C(=O)NCCN2CCOCC2)c2nc3ccccc3nc2n1Cc1ccccc1,82*,2,8,9,-4
CN[C@H]1C[C@H]2O[C@@](C)([C@H]1OC)n1c3ccccc3c3c4c(c5c6ccccc6n2c5c31)C(=O)NC4,51*,·,40*,·,·
CN1/C(=C\C=C2C(=O)NC(=S)NC2=O)C(C)(C)c2ccccc21,3,68*,·,-378,38*
